Measurements taken from PubChem BioAssay.
The source made the active and inactive calls.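 How the source made its calls, unless noted: active means inhibition above 20% together with a positive visual image hit; inconclusive means visual image hit but inhibition not above 20%; inactive means no visual image hit.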

What was measured:
[1] = inhibitors of TNFa-induced NFkB p65 translocation, primary screen, imaging, HUVEC, MLSMR starter and 10KST1 sets (AID 438); conditions: HUVEC TNFa-induced p65 nuclear translocation; cell count: measured here: nuclei count (cytotoxicity indicator), at 2.08 µM; inhibition: at 2 µM, stronger effect = higher value, 0% TNFa-plus-vehicle, 100% no-TNFa wells;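 further: compound added about 3h40 before a 20 min TNFalpha stimulation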;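 on inhibition: signal is the nuclear over cytoplasmic p65 intensity ratio per well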
[2] = inhibitors of mutant huntingtin aggregation, primary screen, imaging, exon1htt(103Q)mCFP cells, high-content imaging (AID 483;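 active means visual image review flags a hit and inhibition of aggregation exceeds 20%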;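 further: compound exposure lasted 3 days before fixation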;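 on nuclei count: percent of the per-plate median nuclei count of sample wells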); conditions: exon1htt(103Q)mCFP cell line, aggregate imaging, at 2 µM; inhibition of aggregation: stronger effect = higher value; nuclei count: measured here: cell count, toxicity
[3] = inhibitors of E-selectin induction by TNFa, primary screen, imaging, HUVEC, immunofluorescence, MLSMR starter and 10KST1 sets (AID 487;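 active means visually confirmed hit in the image check and inhibition above 20%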;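 on inhibition: signal is fraction of cell area covered by stained E-selectin grains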;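 on nuclei count: 100% = median nuclei count of all wells on the same plate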); conditions: HUVEC TNFalpha-induced E-selectin immunofluorescence imaging, at 2 µM; inhibition: stronger effect = higher value; nuclei count: measured here: cell number, toxicity
[4] = target: Voltage-gated potassium channel subunit beta-2 (Rattus norvegicus) (UniProt P62483); experiment: KvBeta enzyme negative modulators, primary screen, biochemical, NADPH fluorescence (AID 622;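 active means fluorescence slope higher than the sample average by over 3 SD, cut at about -0.22 in these data, passing the limit was not always enough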;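 further: slope of raw intensity against log time taken from 70 to 1610 s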); conditions: recombinant KvBeta, 4-cyanobenzaldehyde reduction, at 10 µM, stronger effect = higher value
[5] = target: Voltage-gated potassium channel subunit beta-2 (Rattus norvegicus) (UniProt P62483); experiment: KvBeta positive modulators, primary screen, biochemical, NADPH fluorescence (AID 623;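 active means NADPH fluorescence slope more negative than the mean of all samples by about 3 SD, 99.7% confidence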;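 further: fluorescence intensity change per second fitted from 20 to 320 s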); conditions: Recombinant KvBeta, NADPH fluorescence decrease slope, 10 min; at 10 µM; stronger effect = lower value
[6] = target: Muscarinic acetylcholine receptor M4 (Homo sapiens) (UniProt P08173); experiment: compounds altering M4/GIRK thallium flux, either direction, primary screen, M4 allosteric agonist project, cell-based, HEK293 M4/GIRK, BTC-AM (AID 625;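 active means fluorescence slope after compound addition differing from the mean of all tested samples at 99.7% confidence, mostly higher but some lower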;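 further: thallium influx through GIRK channels coupled to M4 in HEK293 cells with BTC-AM dye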); conditions: at 10 µM, actives lie on both sides
Procedure, shortened: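 Material: M4/GIRK1/GIRK2 stable HEK293 cell line. Medium: pH 7.3 thallium assay buffer. Dosing: single compound concentration, 10 µM final. Schedule: 1 h dye loading, 2 min kinetic read. Measured by: kinetic fluorescence with BTC-AM dye. Read-out: post-addition slope, 15–24 s, of baseline-normalized fluorescence. Benchmarks: carbachol and DMSO controls.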

[7] = inhibitors of Sendai virus-induced IRF3 signaling, primary screen, TLR/RLR signaling modifier project, cell-based, Sendai virus stimulus, luciferase, 10K MLSCN set (AID 602276;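 active means inhibition at or above 50% at 10 µM; inactive means inhibition below 50%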;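 further: firefly luciferase from ISG56 promoter only with Renilla not read in this screen; 0% = Sendai virus plus DMSO and 100% = medium plus DMSO without virus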); conditions: HEK293 RL24 IRF3 luciferase reporter, at 10 µM, stronger effect = higher value
[8] = inhibitors of poly I:C-induced TLR3 signaling, primary screen, cell-based, poly I:C stimulus, luciferase, 10K MLSCN set (AID 602277;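 active means inhibition of the reporter signal at or above 50%; inactive means inhibition below 50%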); conditions: HEK293-TLR3 RL24 IRF3 luciferase reporter, at 10 µM, stronger effect = higher value

Muscarinic acetylcholine receptor M4 (Homo sapiens), sequence (P08173 whole entry, looked up): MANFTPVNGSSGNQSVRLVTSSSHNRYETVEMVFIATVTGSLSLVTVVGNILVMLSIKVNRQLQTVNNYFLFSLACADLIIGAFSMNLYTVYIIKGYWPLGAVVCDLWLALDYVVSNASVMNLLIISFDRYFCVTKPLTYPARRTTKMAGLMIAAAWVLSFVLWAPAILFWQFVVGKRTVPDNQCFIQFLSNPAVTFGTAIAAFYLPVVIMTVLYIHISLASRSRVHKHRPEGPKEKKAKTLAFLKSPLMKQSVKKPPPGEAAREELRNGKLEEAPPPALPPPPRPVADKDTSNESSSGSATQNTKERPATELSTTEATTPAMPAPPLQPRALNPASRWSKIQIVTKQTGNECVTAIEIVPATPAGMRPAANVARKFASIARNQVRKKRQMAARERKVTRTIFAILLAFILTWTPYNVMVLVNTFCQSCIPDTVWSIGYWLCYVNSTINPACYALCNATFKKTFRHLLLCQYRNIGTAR
Voltage-gated potassium channel subunit beta-2 (Rattus norvegicus), sequence (P62483 whole entry, looked up): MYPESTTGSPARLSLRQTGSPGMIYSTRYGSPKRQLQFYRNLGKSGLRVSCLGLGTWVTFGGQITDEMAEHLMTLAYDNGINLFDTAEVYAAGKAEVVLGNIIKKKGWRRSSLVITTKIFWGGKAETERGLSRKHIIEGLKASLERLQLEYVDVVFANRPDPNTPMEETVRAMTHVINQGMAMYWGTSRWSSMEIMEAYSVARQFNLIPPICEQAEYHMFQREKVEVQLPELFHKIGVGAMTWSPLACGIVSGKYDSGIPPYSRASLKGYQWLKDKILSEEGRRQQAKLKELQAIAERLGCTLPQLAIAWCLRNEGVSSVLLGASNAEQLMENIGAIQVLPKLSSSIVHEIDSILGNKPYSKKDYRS

Row | SMILES | cell count [1] | inhibition [1] | inhibition of aggregation [2] | nuclei count [2] | inhibition [3] | nuclei count [3] | fluorescence slope [4] | NADPH fluorescence slope [5] | fluorescence slope [6] | inhibition [7] | inhibition [8]
1 | CCCC(=O)Nc1ccc(OCC(=O)OC)cc1 | 402 | -15.4% (inactive) | 5.1% (inactive) | 98.2% | 8% (inactive) | 84.9% | -0.439 (inactive) | -1.2e-05 (inactive) | 0.00585 (inactive) | 11% (inactive) | 21.9% (inactive)
2 | CCOCCCNc1ncnc2c1[nH]c1ccccc12 | 252 | 7.8% (inactive) | -7.5% (inactive) | 72.9% | -49.2% (inactive) | 109% | -0.513 (inactive) | -0.000137 (inactive) | 0.00341 (inactive) | -24.7% (inactive) | -100% (inactive)
3 | COC(=O)CN(c1ccc2c(c1)OCO2)S(C)(=O)=O | 356 | -0.3% (inactive) | 17.1% (inactive) | 81.1% | 62.9% (inactive) | 49.1% | -0.482 (inactive) | -2.7e-06 (inactive) | 0.00639 (inactive) | 8.14% (inactive) | 8.67% (inactive)
4 | O=C(O)c1ccc(-n2nnnc2Oc2ccccc2C(=O)N2CCOCC2)cc1 | 478 | -20.3% (inactive) | -2.2% (inactive) | 53.4% | 2.2% (inactive) | 89.9% | -0.482 (inactive) | -1.8e-05 (inactive) | 0.0048 (inactive) | 21% (inactive) | 12.5% (inactive)
5 | CC(=O)N1CCc2cc(S(=O)(=O)NC(C(=O)NCc3ccccc3)C(C)C)ccc21 (stereo not drawn) | 579 | -3.8% (inactive) | 23.8% (inactive) | 110% | 22.1% (inactive) | 94.8% | -0.587 (inactive) | -1.2e-05 (inactive) | 0.00584 (inactive) | 10.6% (inactive) | 15.4% (inactive)
6 | O=C(NCc1ccco1)C1Cc2ccccc2CN1S(=O)(=O)c1ccccc1F (stereo not drawn) | 654 | 7.7% (inactive) | 26.2% (inactive) | 95.5% | -30% (inactive) | 98.1% | -0.591 (inactive) | -1.7e-05 (inactive) | 0.0061 (inactive) | 6.51% (inactive) | -0.697% (inactive)
7 | COc1ccc2c(c1OC)C(=O)OC2Nn1cncn1 (stereo not drawn) | 334 | -9.5% (inactive) | -11.1% (inactive) | 113% | 1.1% (inactive) | 108% | -0.565 (inactive) | 1.7e-05 (inactive) | 0.00408 (inactive) | 15.9% (inactive) | 22.6% (inactive)
8 | O=C(O)C1C2CCC(O2)C1C(=O)Nc1cccc(F)c1 (stereo not drawn) | 596 | -2% (inactive) | -0.8% (inactive) | 109% | -56.8% (inactive) | 104% | -0.435 (inactive) | -3.5e-06 (inactive) | 0.00527 (inactive) | 20.3% (inactive) | 19.5% (inactive)
